# Assay results from PMC9989852 (Food and chemical toxicology : an international journal …, 2022).
# Several values for one entry are separate records, joined by “and”; a condition that tells them apart may be missing. Equal values may be shown once.
# What was measured:
# [1] = PFAS concentration in pooled urine; assay type: in vivo, B6C3F1 mice; conditions: 5%, dermal, 28 days; 5 pooled samples
# In short: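 Urine was caught in a weigh boat as it was excreted during CO2 euthanasia, about 24 h after the final daily ear dose (25 μl/ear, acetone vehicle; female B6C3F1 mice). The 5 mice per group were pooled, with variable volume. Samples underwent solid-phase extraction and LC/MS/MS, as linear isomer for short-chain analytes and linear plus branched for the comparator. Each group gave a single value without statistics.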
# ear pinna [2] = test: Ear; assay type: in vivo, B6C3F1 mice; conditions: dermal, 28 days, mice affected of 5
# In short: (§1)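 Female B6C3F1 mice (5/group) received 25 μl/ear on the dorsal ear surfaces daily, with acetone as vehicle. Tissues were formalin-fixed about 24 h after the last dose: liver remainder, half spleen, right kidney and half ear pinna. Sections were paraffin-embedded, cut at 5 μm and stained with H&E. A veterinary pathologist read them per STP guideline and graded 1 (minimal) to 5 (severe) by extent.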
# [3] = PFAS concentration in serum; assay type: in vivo, B6C3F1 mice; conditions: 5%, dermal, 28 days
# In short: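 Serum came by cardiac puncture about 24 h after the final daily ear dose (25 μl/ear, acetone vehicle; female B6C3F1 mice). Samples underwent solid-phase extraction and LC/MS/MS. Short-chain analytes were quantified as linear isomer only; the legacy comparator was quantified as linear plus branched. Data are mean ± SE of 4–5 mice, one-way ANOVA with Dunnett's vs vehicle.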
# B6C3F1 mice = test: Organ weights and body weight after 28-day dermal exposure; assay type: in vivo; conditions: 28 days
# liver = test: Liver histopathology after 28-day dermal exposure; assay type: in vivo, B6C3F1 mice; conditions: 28 days, mice affected of 5
# In short: as §1
# ear pinna [4] = test: Skin; assay type: in vivo, B6C3F1 mice; conditions: dermal, 28 days
# In short: (§2)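 Dosing was daily topical to both dorsal ears (25 μl/ear, acetone vehicle) in female B6C3F1 mice. Liver caudate lobe or half ear pinna was stored in RNAlater and homogenized in RLT buffer. RNA was isolated on RNeasy columns with DNase, and 1–2 μg was reverse-transcribed. TaqMan real-time PCR was read as 2−ΔΔCT vs vehicle, normalized to β-actin. Statistics: ANOVA/Dunnett's, or Kruskal-Wallis/Dunn's for unequal variance.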
# [5] = tested on: auricular draining lymph nodes (dLNs); test: Draining lymph node phenotyping by flow cytometry after 28-day dermal exposure; assay type: in vivo, B6C3F1 mice; conditions: 28 days
# In short: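 Female B6C3F1 mice (5/group) received 25 μl/ear daily to the dorsal ears in acetone. About 24 h after the last dose, tissues went into RPMI: both auricular dLNs, half spleen and one ear pinna. Single-cell suspensions were acquired on an LSR II, with populations gated per supplemental strategy and FMO gating controls. Results are mean ± SE, n=5, by one-way ANOVA.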
# kidney, spleen = test: Kidney and spleen histopathology after 28-day dermal exposure; assay type: in vivo, B6C3F1 mice; conditions: 1.25–5%, 28 days, data not shown
# In short: as §1
# liver (caudate) = test: Liver gene expression; assay type: in vivo, B6C3F1 mice; conditions: dermal, 28 days
# In short: as §2
structure (smiles),measurement,setting,value
"O=C(O)C(F)(F)C(F)(F)C(F)(F)C(F)(F)F [PFPeA, perfluoropentanoic acid]",urine PFAS concentration,[1],5600 µg/mL
same,"Ear: Degeneration/regeneration, cartilage, focal, Mild (incidence)",ear pinna [2]; 1.25%,0
same,"Ear: Fibrosis, dermis, focal, Minimal (incidence)",ear pinna [2]; 1.25%,0
same,"Ear: Hyperkeratosis, epidermis, focal, Mild (incidence)",ear pinna [2]; 1.25%,0
same,"Ear: Hyperkeratosis, epidermis, focal, Minimal (incidence)",ear pinna [2]; 1.25%,0
same,"Ear: Hyperplasia, epidermis, focal, Mild (incidence)",ear pinna [2]; 1.25%,0
same,"Ear: Hyperplasia, epidermis, focal, Minimal (incidence)",ear pinna [2]; 1.25%,0
same,"Ear: Inflammation, mixed cell, dermis, Minimal (incidence)",ear pinna [2]; 1.25%,0
same,"Ear: Inflammation, mononuclear cell, dermis, Minimal (incidence)",ear pinna [2]; 1.25%,0
same,"Ear: Necrosis, epidermis, multifocal, Minimal (incidence)",ear pinna [2]; 1.25%,0
same,"Ear: Degeneration/regeneration, cartilage, focal, Mild (incidence)",ear pinna [2]; 2.5%,0
same,"Ear: Fibrosis, dermis, focal, Minimal (incidence)",ear pinna [2]; 2.5%,0
same,"Ear: Hyperkeratosis, epidermis, focal, Mild (incidence)",ear pinna [2]; 2.5%,0
same,"Ear: Hyperkeratosis, epidermis, focal, Minimal (incidence)",ear pinna [2]; 2.5%,0
same,"Ear: Hyperplasia, epidermis, focal, Mild (incidence)",ear pinna [2]; 2.5%,0
same,"Ear: Hyperplasia, epidermis, focal, Minimal (incidence)",ear pinna [2]; 2.5%,4/5 and 4
same,"Ear: Inflammation, mixed cell, dermis, Minimal (incidence)",ear pinna [2]; 2.5%,2/5 and 2
same,"Ear: Inflammation, mononuclear cell, dermis, Minimal (incidence)",ear pinna [2]; 2.5%,0
same,"Ear: Necrosis, epidermis, multifocal, Minimal (incidence)",ear pinna [2]; 2.5%,0
same,"Ear: Degeneration/regeneration, cartilage, focal, Mild (incidence)",ear pinna [2]; 5%,0
same,"Ear: Fibrosis, dermis, focal, Minimal (incidence)",ear pinna [2]; 5%,4/5 and 4
same,"Ear: Hyperkeratosis, epidermis, focal, Mild (incidence)",ear pinna [2]; 5%,0
same,"Ear: Hyperkeratosis, epidermis, focal, Minimal (incidence)",ear pinna [2]; 5%,2/5 and 2
same,"Ear: Hyperplasia, epidermis, focal, Mild (incidence)",ear pinna [2]; 5%,3/5 and 3
same,"Ear: Hyperplasia, epidermis, focal, Minimal (incidence)",ear pinna [2]; 5%,2/5 and 2
same,"Ear: Inflammation, mixed cell, dermis, Minimal (incidence)",ear pinna [2]; 5%,4/5 and 4
same,"Ear: Inflammation, mononuclear cell, dermis, Minimal (incidence)",ear pinna [2]; 5%,0
same,"Ear: Necrosis, epidermis, multifocal, Minimal (incidence)",ear pinna [2]; 5%,0
same,PFAS serum concentration vs vehicle,[3],significant increase
same,body weight or overt signs of toxicity,B6C3F1 mice; 1.25–5%,no changes
same,"Liver weight (% body weight), increase vs vehicle-treated mice",B6C3F1 mice; 5%,12%
same,"Liver: Hypertrophy, centrilobular, hepatocyte, Mild (incidence)",liver; 1.25%,0
same,"Liver: Hypertrophy, centrilobular, hepatocyte, Minimal (incidence)",liver; 1.25%,5/ 5 and 5
same,"Liver: Hypertrophy, centrilobular, hepatocyte, Mild (incidence)",liver; 2.5%,5/5 and 5
same,"Liver: Hypertrophy, centrilobular, hepatocyte, Minimal (incidence)",liver; 2.5%,0
same,"Liver: Hypertrophy, centrilobular, hepatocyte, Mild (incidence)",liver; 5%,5/5 and 5
same,"Liver: Hypertrophy, centrilobular, hepatocyte, Minimal (incidence)",liver; 5%,0
same,skin Krt10 gene expression,ear pinna [4]; 1.25%,increased
same,skin Pparγ gene expression,ear pinna [4]; 1.25%,decreased
same,skin Pparδ gene expression,ear pinna [4]; 1.25–5%,no changes
same,skin Krt10 gene expression,ear pinna [4]; 2.5%,increased
same,skin Pparγ gene expression,ear pinna [4]; 2.5%,decreased
same,skin Flg gene expression,ear pinna [4]; 5%,increased
same,"skin Il6 gene expression, increase",ear pinna [4]; 5%,2.5 fold
same,skin Krt10 gene expression,ear pinna [4]; 5%,increased
same,skin PPARα gene expression,ear pinna [4]; 5%,decreased
same,skin Pparγ gene expression,ear pinna [4]; 5%,decreased
same,"skin S100a7a gene expression, increase",ear pinna [4]; 5%,42.5 fold
same,"skin Serpine1 gene expression, increase",ear pinna [4]; 5%,3 fold
same,"skin Tslp gene expression, increase",ear pinna [4]; 5%,3 fold
same,dLN B-cells cell number,[5]; 1.25%,8.67 ± 0.72 × 10^5
same,dLN B-cells frequency,[5]; 1.25%,14.18 ± 0.59%
same,dLN CD4^+ cell number,[5]; 1.25%,2.63 ± 0.27 × 10^6
same,dLN CD4^+ frequency,[5]; 1.25%,42.52 ± 0.79%
same,dLN CD8^+ cell number,[5]; 1.25%,18.60 ± 0.18 × 10^5
same,dLN CD8^+ frequency,[5]; 1.25%,30.24 ± 0.44%
same,dLN CD11b+ cell number,[5]; 1.25%,7.21 ± 1.61 × 10^4
same,dLN CD11b+ frequency,[5]; 1.25%,1.26 ± 0.29%
same,dLN CD86 B-cells,[5]; 1.25%,1140.40 ± 46.06 MFI
same,dLN CD86 DCs,[5]; 1.25%,42.60 ± 1.44 MFI x 10^2
same,dLN Dendritic Cells cell number,[5]; 1.25%,6.24 ± 0.42 × 10^4
same,dLN Dendritic Cells frequency,[5]; 1.25%,1.02 ± 0.03%
same,dLN Eosinophils cell number,[5]; 1.25%,20.90 ± 7.02 × 10^2
same,dLN MHCII B-cells,[5]; 1.25%,105.00 ± 1.83 MFI × 10^2
same,dLN NK cell number,[5]; 1.25%,3.23 ± 0.30 × 10^4
same,dLN NK frequency,[5]; 1.25%,0.53 ± 0.03%
same,dLN Neutrophils cell number,[5]; 1.25%,12.30 ± 1.75 × 10^2
same,dLN Total Cellularity,[5]; 1.25%,6.15 ± 0.57 × 10^6
same,dLN B-cells cell number,[5]; 2.5%,12.60 ± 2.36 × 10^5
same,dLN B-cells frequency,[5]; 2.5%,15.00 ± 0.92 %
same,dLN CD4^+ cell number,[5]; 2.5%,3.34 ± 0.55 × 10^6
same,dLN CD4^+ frequency,[5]; 2.5%,39.54 ± 0.62 %
same,dLN CD8^+ cell number,[5]; 2.5%,25.00 ± 3.80 × 10^5
same,dLN CD8^+ frequency,[5]; 2.5%,29.96 ± 0.86%
same,dLN CD11b+ cell number,[5]; 2.5%,17.00 ± 4.33 × 10^4
same,dLN CD11b+ frequency,[5]; 2.5%,1.92 ± 0.19%
same,dLN CD86 B-cells,[5]; 2.5%,1131.40 ± 96.26 MFI
same,dLN CD86 DCs,[5]; 2.5%,40.30 ± 1.05 MFI x 10^2
same,dLN Dendritic Cells cell number,[5]; 2.5%,10.40 ± 1.31 × 10^4
same,dLN Dendritic Cells frequency,[5]; 2.5%,1.31 ± 0.15%
same,dLN Eosinophils cell number,[5]; 2.5%,81.90 ± 15.70 × 10^2
same,dLN MHCII B-cells,[5]; 2.5%,115.00 ± 6.25 MFI × 10^2
same,dLN NK cell number,[5]; 2.5%,5.52 ± 0.71 × 10^4
same,dLN NK frequency,[5]; 2.5%,0.69 ± 0.07%
same,dLN Neutrophils cell number,[5]; 2.5%,19.10 ± 3.38 × 10^2
same,dLN Total Cellularity,[5]; 2.5%,8.45 ± 1.43 × 10^6
same,dLN B-cells cell number,[5]; 5%,17.00 ± 1.58 × 10^5
same,dLN B-cells frequency,[5]; 5%,16.22 ± 0.70 %
same,dLN CD4^+ cell number,[5]; 5%,3.99 ± 0.36 × 10^6
same,dLN CD4^+ frequency,[5]; 5%,38.02 ± 0.95 %
same,dLN CD8^+ cell number,[5]; 5%,30.20 ± 0.23 × 10^5
same,dLN CD8^+ frequency,[5]; 5%,28.88 ± 0.40%
same,dLN CD11b+ cell number,[5]; 5%,24.00 ± 3.48 × 10^4
same,dLN CD11b+ frequency,[5]; 5%,2.26 ± 0.17%
same,dLN CD86 B-cells,[5]; 5%,1188.80 ± 47.41 MFI
same,dLN CD86 DCs,[5]; 5%,36.80 ± 2.23 MFI x 10^2
same,dLN Dendritic Cells cell number,[5]; 5%,12.60 ± 1.09 × 10^4
same,dLN Dendritic Cells frequency,[5]; 5%,1.21 ± 0.08%
same,dLN Eosinophils cell number,[5]; 5%,140.00 ± 23.00 × 10^2
same,dLN MHCII B-cells,[5]; 5%,126.00 ± 6.53 MFI × 10^2
same,dLN NK cell number,[5]; 5%,7.50 ± 0.56 × 10^4
same,dLN NK frequency,[5]; 5%,0.73 ± 0.05%
same,dLN Neutrophils cell number,[5]; 5%,22.40 ± 5.58 × 10^2
same,dLN Total Cellularity,[5]; 5%,10.50 ± 0.93 × 10^6
same,microscopic observations in the kidney or the spleen,"kidney, spleen","No PFPeA, PFHxA, or PFHpA-related microscopic observations"
same,liver Pltp gene expression,liver (caudate); 2.5%,increase
same,liver Pparδ expression,liver (caudate); 2.5%,decreasing
same,"liver Serpine1 gene expression, increase",liver (caudate); 2.5%,8 fold
same,liver Acox1 gene expression,liver (caudate); 5%,increase
same,"liver Cd36 gene expression, increase",liver (caudate); 5%,6.5 fold
same,"liver Ehhadh gene expression, increase",liver (caudate); 5%,8.8 fold
same,liver Fabp1 gene expression,liver (caudate); 5%,increased
same,liver Pltp gene expression,liver (caudate); 5%,increase
same,liver Pparγ expression,liver (caudate); 5%,increasing
same,liver Pparδ expression,liver (caudate); 5%,decreasing
same,"liver Serpine1 gene expression, increase",liver (caudate); 5%,11.3 fold
